# Measurements taken from ChEMBL document CHEMBL1949566 (Bioorg Med Chem Lett, 2012).
# Active and inactive are the calls of the source. No cut-off for these calls is given here.
# How the values were obtained:
# Rattus norvegicus [1] = organism: Rattus norvegicus; assay: Displacement of [125I]angiotensin 2 from angiotensin 2 receptor type 1 in Sprague-Dawley rat adrenal cortex membranes at 10 uM after 60 mins by gamma counting; format: cell membranes; conditions: Membrane
# Rattus norvegicus [2] = assay: Antihypertensive activity in iv dosed pithed rat model assessed as inhibition of angiotensin 2-induced pressor response by gould pressure transducer-coupled grass polygraphy; format: functional
# Outline: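 Pithed rats had blood pressure recorded by an arterial catheter to a pressure transducer/polygraph. After about 60 min of stabilization, AngII (100 ng/kg iv) was given three times at 15 min intervals to set a basal pressor response. Compound was then given iv, followed by AngII 100 ng/kg iv. ED50 for 50% inhibition of maximal pressor response came from the dose–pressure curve.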
# [3] = Displacement of [125I]angiotensin 2 from angiotensin 2 receptor type 1 in Sprague-Dawley rat adrenal cortex membranes after 60 mins by gamma counting; format: cell membranes, Membrane
# Outline: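 Adrenal cortex membranes came from male Sprague–Dawley rats (200–250 g); the pellet was taken by differential centrifugation up to 100,000 g. Membranes (60–70 µg protein/assay) were suspended in 50 mM Tris–HCl, 10 mM MgCl2, 0.25% BSA, pH 7.4, with [125I]AngII (0.05 nM) and test compound (3×10^-12 to 10^-6 M, DMSO). Incubation ran 60 min at 25 °C and ended by GF/B filtration. IC50 is 50% inhibition of binding.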
# [4] = target: T1, Type-1 angiotensin II receptor (Oryctolagus cuniculus, UniProt P34976); assay: Antagonist activity at angiotensin 2 receptor type 1 in New Zealand White rabbit descending thoracic aorta rings assessed as inhibition of angiotensin 2-induced contraction preincubated for 30 mins prior angiotensin 2 challenge; format: functional, tissue-based
# T1 sequence (P34976 whole entry): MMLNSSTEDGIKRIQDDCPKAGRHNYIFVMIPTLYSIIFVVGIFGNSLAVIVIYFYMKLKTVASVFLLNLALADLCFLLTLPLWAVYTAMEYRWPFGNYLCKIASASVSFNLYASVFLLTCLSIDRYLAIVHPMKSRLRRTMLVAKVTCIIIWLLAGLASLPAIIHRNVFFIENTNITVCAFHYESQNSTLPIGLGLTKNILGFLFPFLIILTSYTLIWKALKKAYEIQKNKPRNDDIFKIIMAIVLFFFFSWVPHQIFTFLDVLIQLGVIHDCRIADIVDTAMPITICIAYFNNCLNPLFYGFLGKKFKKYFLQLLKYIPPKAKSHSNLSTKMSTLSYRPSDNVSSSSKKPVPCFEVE
# Outline: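 Aortic rings held at 2 g resting tension and equilibrated 60 min with repeated washing in Krebs bicarbonate solution. Responsiveness was checked with AngII, then a control cumulative AngII concentration–contractile response curve was run. After washout, test substance was incubated 30 min and a second AngII curve obtained.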
# Rattus norvegicus [5] = assay: Ratio of losartan ED50 to compound ED50 for antihypertensive activity in iv dosed pithed rat model assessed as inhibition of angiotensin 2-induced pressor response; format: functional
# Rattus norvegicus [6] = assay: Antihypertensive activity in furosemide treated rat high-renin model assessed as decrease in mean arterial pressure at 10 mg/kg, po up to 8 hrs; format: functional, organism-based; design: dose 10 mg/kg; conditions: Artery
# Outline: (§1)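 Furosemide 10 mg/kg sc was given 20 and 2 h before the experiment, with food and water withdrawn for 24 h. Mean arterial pressure and heart rate were recorded by polygraph. After about 60 min of stabilization, 10 mg/kg was given orally. Readings were taken at 20, 40 and 60 min, then every 30 min to 8 h.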
# [7] = target: T2, Type-1 angiotensin II receptor (Oryctolagus cuniculus) (UniProt P34976); assay: Antagonist activity at angiotensin 2 receptor type 1 in New Zealand White rabbit descending thoracic aorta rings assessed as inhibition of noradrenaline-induced contraction preincubated for 30 mins prior noradrenaline challenge; format: functional, tissue-based
# T2 sequence (whole entry): T1 sequence (P34976 whole entry)
# Rattus norvegicus [8] = assay: Antihypertensive activity in conscious spontaneously hypertensive rat assessed as decrease in mean arterial blood pressure at 10 mg/kg, po up to 24 hrs; format: functional, organism-based; design: dose 10 mg/kg; conditions: Artery
# Outline: (§2)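 SHRs were acclimatized 10 weeks, then habituated for 7 days to 37 °C chamber prewarming for 10 min, restraint and a tail cuff with pulse sensor. After stabilization, 10 mg/kg was given orally.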
# [9] = target: T2, Type-1 angiotensin II receptor (Oryctolagus cuniculus); assay: Ratio of losartan IC50 to compound IC50 for antagonist activity at angiotensin 2 receptor type 1 in New Zealand White rabbit descending thoracic aorta rings; format: functional, tissue-based
# Rattus norvegicus [10] = assay: Antihypertensive activity in conscious spontaneously hypertensive rat assessed as decrease in mean arterial blood pressure at 10 mg/kg, po up to 5 hrs; format: functional, organism-based; design: dose 10 mg/kg; conditions: Artery; outline: as §2
# [11] = target: T2, Type-1 angiotensin II receptor (Oryctolagus cuniculus); assay: Antagonist activity at angiotensin 2 receptor type 1 in New Zealand White rabbit descending thoracic aorta rings assessed as inhibition of KCl-induced contraction preincubated for 30 mins prior KCl challenge; format: functional, tissue-based
# Rattus norvegicus [12] = organism: Rattus norvegicus; assay: Ratio of losartan IC50 to compound IC50 for displacement of [125I]angiotensin 2 from angiotensin 2 receptor type 1 in Sprague-Dawley rat adrenal cortex membranes; format: cell membranes; conditions: Membrane
# [13] = Half life in Sprague-Dawley rat at 3 mg/kg, po; format: ADME, organism-based; design: dose 3 mg/kg, route oral; conditions: in vivo
# Outline: (§3)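 Male Sprague–Dawley rats (n = 7) given a single oral dose of 3 mg/kg. AUC, Cmax, Tmax, t1/2, Cl/F and Vss/F were derived from plasma profiles and reported as mean ± S.D.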
# [14] = Oral steady-state volume of distribution in Sprague-Dawley rat at 3 mg/kg; format: ADME, organism-based; design: dose 3 mg/kg; conditions: in vivo, read-out: Vss/F; outline: as §3
# [15] = Toxicity in po dosed mouse assessed maximum tolerated dose; format: organism-based; conditions: in vivo
# Outline: (§4)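 Maximum tolerated dose from a single oral administration.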
# [16] = AUC in Sprague-Dawley rat at 3 mg/kg, po; format: ADME, organism-based; design: dose 3 mg/kg, route oral; conditions: plasma; outline: as §3
# [17] = Tmax in Sprague-Dawley rat at 3 mg/kg, po; format: ADME, organism-based; design: dose 3 mg/kg, route oral; conditions: in vivo; outline: as §3
# Rattus norvegicus [18] = assay: Effect on basal heart rate in furosemide treated rat high-renin model at 10 mg/kg, po up to 8 hrs; format: ADME, organism-based; design: dose 10 mg/kg, route oral; conditions: in vivo; outline: as §1
# Rattus norvegicus [19] = assay: Antihypertensive activity in conscious spontaneously hypertensive rat assessed as decrease in mean arterial blood pressure at 10 mg/kg, po at 5 hrs post dose; format: functional, Artery; design: scale not given: the % may be the effect or the level left; outline: as §2
# [20] = Toxicity in po dosed rat assessed maximum tolerated dose; format: organism-based; conditions: in vivo; outline: as §4
# Rattus norvegicus [21] = assay: Drug excretion in Sprague-Dawley rat at 3 mg/kg, po; format: ADME, organism-based; design: dose 3 mg/kg, route oral; conditions: in vivo
# [22] = Apparent oral clearance in Sprague-Dawley rat at 3 mg/kg; format: ADME, organism-based; design: dose 3 mg/kg, route oral; conditions: in vivo; outline: as §3
# [23] = Cmax in Sprague-Dawley rat at 3 mg/kg, po; format: ADME, organism-based; design: dose 3 mg/kg, route oral; conditions: in vivo; outline: as §3
IC50 [3],IC50 [4],Structure (SMILES),ED50 (Rattus norvegicus [2]),further results
431 nM,–,CCCCc1nc(C)c(CC(=O)O)c(=O)n1Cc1ccc(-c2ccccc2-c2nnn[nH]2)cc1,0.13 mg/kg,inhibition (Rattus norvegicus [1]): 3.65%
–,27.1 nM,CCCc1nc(C)c(CC(=O)O)c(=O)n1Cc1ccc(-c2ccccc2-c2nnn[nH]2)cc1,–,–
70.5 nM,–,CCCCc1nc(C)c(CCC(=O)N2CCCC2)c(=O)n1Cc1ccc(-c2ccccc2-c2nnn[nH]2)cc1,0.206 mg/kg,–
–,30.8 nM,CCCCc1nc(C)c(CC(=O)N(CC)CC)c(=O)n1Cc1ccc(-c2ccccc2-c2nnn[nH]2)cc1,0.089 mg/kg,–
–,–,CCCCc1nc(C)c(CC(=O)N(C)C)c(=O)n1Cc1ccc(-c2ccccc2-c2nnn[nH]2)cc1,0.018 mg/kg,Ratio ED50 (Rattus norvegicus [5]): 19; inhibition (Rattus norvegicus [1]): 71.7%
59.3 nM,–,CCCCc1nc(C)c(CC(=O)N2CCC[C@H]2C(=O)OC)c(=O)n1Cc1ccc(-c2ccccc2-c2nnn[nH]2)cc1,0.043 mg/kg,–
23 nM,–,CCCCc1nc(C)c(CC(=O)N2CCOCC2)c(=O)n1Cc1ccc(-c2ccccc2-c2nnn[nH]2)cc1,0.018 mg/kg,Ratio ED50 (Rattus norvegicus [5]): 19
66.2 nM,–,CCCCc1nc(C)c(CC(=O)OCC)c(=O)n1Cc1ccc(-c2ccccc2-c2nnn[nH]2)cc1,0.108 mg/kg,–
17 nM,–,CCCCc1nc(C)c(CC(=O)N2CCC[C@H]2C(N)=O)c(=O)n1Cc1ccc(-c2ccccc2-c2nnn[nH]2)cc1,0.023 mg/kg,–
64.7 nM,–,CCCCc1nc(C)c(CCC(=O)N2CCCCC2)c(=O)n1Cc1ccc(-c2ccccc2-c2nnn[nH]2)cc1,0.164 mg/kg,–
60 nM,–,CCCCc1nc(C)c(CCC(=O)N2CCOCC2)c(=O)n1Cc1ccc(-c2ccccc2-c2nnn[nH]2)cc1,0.143 mg/kg,–
24 nM,1.03 nM,CCCCc1nc(C)c(CC(=O)N2CC(C)OC(C)C2)c(=O)n1Cc1ccc(-c2ccccc2-c2nnn[nH]2)cc1 (stereo unspecified),0.029 mg/kg,–
131 nM,2.51 nM,CCCCc1nc(C)c(CCC(=O)OCC)c(=O)n1Cc1ccc(-c2ccccc2-c2nnn[nH]2)cc1,0.066 mg/kg,–
28 nM,–,CCCCc1nc(C)c(CCC(=O)N2CCSCC2)c(=O)n1Cc1ccc(-c2ccccc2-c2nnn[nH]2)cc1,0.204 mg/kg,–
80 nM,–,CCCCc1nc(Cl)c(CO)n1Cc1ccc(-c2ccccc2-c2nnn[nH]2)cc1 [LOSARTAN],0.336 mg/kg,–
–,4.69 nM,CCCc1nc(C)c(CC(=O)N(CC)CC)c(=O)n1Cc1ccc(-c2ccccc2-c2nnn[nH]2)cc1,–,–
306 nM,–,CCCCc1nc(C)c(CCC(=O)O)c(=O)n1Cc1ccc(-c2ccccc2-c2nnn[nH]2)cc1,0.094 mg/kg,inhibition (Rattus norvegicus [1]): 27.9%
9 nM,–,CCCCc1nc(C)c(CC(=O)N2CCSCC2)c(=O)n1Cc1ccc(-c2ccccc2-c2nnn[nH]2)cc1,0.038 mg/kg,–
63.3 nM,–,CCCCc1nc(C)c(CC(=O)N2CCCCC2)c(=O)n1Cc1ccc(-c2ccccc2-c2nnn[nH]2)cc1,0.063 mg/kg,inhibition (Rattus norvegicus [1]): 71.7%
6.27 nM,1.31 nM,CCCCc1nc(C)c(CC(=S)N(CC)CC)c(=O)n1Cc1ccc(-c2ccccc2-c2nnn[nH]2)cc1,0.023 mg/kg,–
–,–,CCCCc1nc(C)c(CC(=S)N(C)C)c(=O)n1Cc1ccc(-c2ccccc2-c2nnn[nH]2)cc1 [listing 2 of 2 here],–,Activity (Rattus norvegicus [6]): Active; inhibition [7]: inactive; Activity (Rattus norvegicus [8]): Active; Ratio IC50 [9]: 145; Activity (Rattus norvegicus [10]): Active; inhibition [11]: inactive; Ratio IC50 (Rattus norvegicus [12]): 615
8.04 nM,6.11 nM,CCCCc1nc(C)c(CC(=S)N2CCCCCC2)c(=O)n1Cc1ccc(-c2ccccc2-c2nnn[nH]2)cc1,0.034 mg/kg,–
59.2 nM,1.58 nM,CCCCc1nc(C)c(CC(=O)N2CCCC2)c(=O)n1Cc1ccc(-c2ccccc2-c2nnn[nH]2)cc1,0.056 mg/kg,inhibition (Rattus norvegicus [1]): 76.7%
–,–,CCCCc1nc(C)c(CC(=S)N(C)C)c(=O)n1Cc1ccc(-c2ccccc2-c2nnn[n-]2)cc1.O.O.O.[K+],–,half-life [13]: 5.3 h; Vd/F [14]: 37.3 L/kg; MTD [15]: > 2000 mg/kg; AUC [16]: 678 ng·h/mL; Tmax [17]: 6 min; Activity (Rattus norvegicus [18]): Non-toxic; Activity (Rattus norvegicus [19]): 75%; MTD [20]: > 2000 mg/kg; Ae (Rattus norvegicus [21]): Active; CL/F [22]: 84 mL/min/kg; Cmax [23]: 242 ng/mL
72.6 nM,13.1 nM,CCCCc1nc(C)c(CCC(=O)N2CC(C)OC(C)C2)c(=O)n1Cc1ccc(-c2ccccc2-c2nnn[nH]2)cc1 (stereo unspecified),0.228 mg/kg,–
58.5 nM,–,CCCCc1nc(C)c(CCC(=O)N2CCC[C@H]2C(=O)OC)c(=O)n1Cc1ccc(-c2ccccc2-c2nnn[nH]2)cc1,0.063 mg/kg,–

Structure (SMILES),IC50 [3],IC50 [4],ED50 (Rattus norvegicus [2]),further results
CCCCc1nc(C)c(CC(=S)N(C)C)c(=O)n1Cc1ccc(-c2ccccc2-c2nnn[nH]2)cc1 [listing 1 of 2 here],0.13 nM,0.42 nM,0.018 mg/kg,Ratio ED50 (Rattus norvegicus [5]): 19
CCCCc1nc(C)c(CC(=O)N2CCN(C)CC2)c(=O)n1Cc1ccc(-c2ccccc2-c2nnn[nH]2)cc1,19 nM,–,–,–
